Test results: ChEMBL document CHEMBL4325889, “Natural products hybrids: 3,5,4'-Trimethoxystilbene-5,6,7-trimethoxyflavone chimeric analogs as potential cytotoxic agents against diverse human cancer cells” (Eur J Med Chem, 2019)

Assays:
Type in all cases: functional
HCC 2998 = assay: Growth inhibition of human HCC2998 cells at 10 uM after 48 hrs by SRB assay relative to control; conditions: HCC 2998, 48 h, read-out: GI
Method in brief: (§1)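 Screened at the National Cancer Institute by the standard NCI protocol using the sulforhodamine B assay, which measures cellular protein. Single dose of 10 µM. Result is percent growth inhibition; values above 100% mean cell number fell below the initial population. Values are the average of duplicates.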

UACC-62 = assay: Growth inhibition of human UACC62 cells at 10 uM after 48 hrs by SRB assay relative to control; conditions: UACC-62, 48 h, read-out: GI
Method in brief: (§2)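 NCI screen against its human cancer cell line panel by the standard NCI protocol, SRB protein stain. Single dose of 10 μM. Percent growth inhibition versus control; values above 100% mean the cell population fell below the starting number. Each value is the mean of duplicates.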

KM12 = assay: Growth inhibition of human KM12 cells at 10 uM after 48 hrs by SRB assay relative to control; conditions: KM12, 48 h, read-out: GI; method in brief: as §1
U-251 = assay: Growth inhibition of human U251 cells at 10 uM after 48 hrs by SRB assay relative to control; conditions: U-251, 48 h, read-out: GI; method in brief: as §2
OVCAR-3 = assay: Growth inhibition of human OVCAR3 cells at 10 uM after 48 hrs by SRB assay relative to control; conditions: OVCAR-3, 48 h, read-out: GI; method in brief: as §1
MCF7 = assay: Growth inhibition of human MCF7 cells at 10 uM after 48 hrs by SRB assay relative to control; conditions: MCF7, 48 h, read-out: GI; method in brief: as §1
LOX IMVI = assay: Growth inhibition of human LOXIMVI cells at 10 uM after 48 hrs by SRB assay relative to control; conditions: read-out: GI; method in brief: as §1
SR = assay: Growth inhibition of human SR cells at 10 uM after 48 hrs by SRB assay relative to control; conditions: read-out: GI; method in brief: as §2
SF-268 = assay: Growth inhibition of human SF268 cells at 10 uM after 48 hrs by SRB assay relative to control; conditions: SF-268, 48 h, read-out: GI; method in brief: as §1
HCT-116 = assay: Growth inhibition of human HCT116 cells at 10 uM after 48 hrs by SRB assay relative to control; conditions: HCT-116, 48 h, read-out: GI; method in brief: as §1
NCI-H322M = assay: Growth inhibition of human NCI-H322M cells at 10 uM after 48 hrs by SRB assay relative to control; conditions: read-out: GI; method in brief: as §1
A549 = assay: Growth inhibition of human A549 cells at 10 uM after 48 hrs by SRB assay relative to control; conditions: A549, 48 h, read-out: GI; method in brief: as §1
HOP-92 = assay: Growth inhibition of human HOP92 cells at 10 uM after 48 hrs by SRB assay relative to control; conditions: HOP-92, 48 h, read-out: GI; method in brief: as §1
UO-31 = assay: Growth inhibition of human UO31 cells at 10 uM after 48 hrs by SRB assay relative to control; conditions: UO-31, 48 h, read-out: GI; method in brief: as §2
OVCAR-4 = assay: Growth inhibition of human OVCAR4 cells at 10 uM after 48 hrs by SRB assay relative to control; conditions: OVCAR-4, 48 h, read-out: GI; method in brief: as §1
Hs-578T = assay: Growth inhibition of human Hs 578T cells at 10 uM after 48 hrs by SRB assay relative to control; conditions: read-out: GI; method in brief: as §1
COLO 205 = assay: Growth inhibition of human COLO205 cells at 10 uM after 48 hrs by SRB assay relative to control; conditions: COLO 205, 48 h, read-out: GI; method in brief: as §1
SK-MEL-2 = assay: Growth inhibition of human SK-MEL-2 cells at 10 uM after 48 hrs by SRB assay relative to control; conditions: SK-MEL-2, 48 h, read-out: GI; method in brief: as §1
CAKI-1 = assay: Growth inhibition of human Caki1 cells at 10 uM after 48 hrs by SRB assay relative to control; conditions: CAKI-1, 48 h, read-out: GI; method in brief: as §1
NCI/ADR-RES = assay: Growth inhibition of human NCI/ADR-RES cells at 10 uM after 48 hrs by SRB assay relative to control; conditions: read-out: GI; method in brief: as §1
UACC-257 = assay: Growth inhibition of human UACC257 cells at 10 uM after 48 hrs by SRB assay relative to control; conditions: UACC-257, 48 h, read-out: GI; method in brief: as §2

Compound	inhibition of growth at 10 µM (HCC 2998) [%]	inhibition of growth at 10 µM (UACC-62) [%]	inhibition of growth at 10 µM (KM12) [%]	inhibition of growth at 10 µM (U-251) [%]	inhibition of growth at 10 µM (OVCAR-3) [%]	inhibition of growth at 10 µM (MCF7) [%]	inhibition of growth at 10 µM (LOX IMVI) [%]	inhibition of growth at 10 µM (SR) [%]	inhibition of growth at 10 µM (SF-268) [%]	inhibition of growth at 10 µM (HCT-116) [%]	inhibition of growth at 10 µM (NCI-H322M) [%]	inhibition of growth at 10 µM (A549) [%]	inhibition of growth at 10 µM (HOP-92) [%]	inhibition of growth at 10 µM (UO-31) [%]	inhibition of growth at 10 µM (OVCAR-4) [%]	inhibition of growth at 10 µM (Hs-578T) [%]	inhibition of growth at 10 µM (COLO 205) [%]	inhibition of growth at 10 µM (CAKI-1) [%]	inhibition of growth at 10 µM (NCI/ADR-RES) [%]	inhibition of growth at 10 µM (UACC-257) [%]	further results
COc1ccc(C(=O)Nc2cccc(-c3cc(=O)c4c(O)c(OC)c(OC)cc4o3)c2)cc1	19.4	33.7	-0.05	28.9	-0.49	9.78	6.47	20.8	13.9	30.2	8.16	15.1	42.3	4.63	4.66	25.8	-7.69	20	13.3	13.6	inhibition of growth at 10 µM (SK-MEL-2): 16.6%
COc1cc2oc(-c3cccc(NC(=O)c4ccc5c(c4)OCO5)c3)cc(=O)c2c(O)c1OC	9.76	41.4	1.48	27.1	-4.7	11.4	5.74	19	32.5	21	15.7	13.5	38.5	15.8	25.8	26.1	2.46	34.4	14.8	17.2	inhibition of growth at 10 µM (SK-MEL-2): 6.66%
COc1cc2oc(-c3cccc(C(=O)Nc4ccccc4)c3)cc(=O)c2c(O)c1OC	10.3	61.1	42.2	63.1	29.9	21.9	11.9	4.29	63	53.7	33.6	39.7	94.7	40.3	120	88.9	7.73	51.1	20.9	15.7	inhibition of growth at 10 µM (SK-MEL-2): 35%
COc1ccccc1NC(=O)c1cccc(-c2cc(=O)c3c(O)c(OC)c(OC)cc3o2)c1	-2.45	26.5	0.81	-0.16	-0.89	7.54	16.7	21.5	12.9	14.5	1.56	18.5	15.8	30	3.74	3.9	-7.01	6.75	19.8	1.19	inhibition of growth at 10 µM (SK-MEL-2): 14.1%
COc1cc2oc(-c3cccc(C(=O)Nc4ccc5c(c4)OCO5)c3)cc(=O)c2c(O)c1OC	-4.53	18.6	29.4	44.2	10.5	8.35	11.8	24.1	41.3	43	19	25.1	27	17.9	99.9	27.3	5.22	23.1	29.4	21.8	inhibition of growth at 10 µM (SK-MEL-2): 10.1%
COc1ccccc1NC(=O)c1cccc(-c2cc(=O)c3c(OC)c(OC)c(OC)cc3o2)c1	13.6	46.5	34.8	11	47.5	28.4	52.1	32.4	29.3	31.9	18.9	31.1	62.5	69.6	19.4	60	14.8	43	46.7	-6.14	inhibition of growth at 10 µM (SK-MEL-2): 14.4%
COc1ccc(NC(=O)c2cccc(-c3cc(=O)c4c(OC)c(OC)c(OC)cc4o3)c2)cc1	26.3	35.2	45.2	13.9	54.3	21.1	75.4	18.4	27.9	36.6	24.5	22.4	52.7	56.1	15.3	41.6	30.6	63.7	47.2	-2.76	inhibition of growth at 10 µM (SK-MEL-2): 15.3%
COc1cccc(C(=O)Nc2cccc(-c3cc(=O)c4c(OC)c(OC)c(OC)cc4o3)c2)c1	19.5	41.1	53.9	36.2	24.6	21.3	42.6		42.6	46.4	27.1	44.1	51.8	66.7	37.7	43.2		18.1	34.5	3.66	inhibition of growth at 10 µM (SK-MEL-2): 38.1%
Cc1ccc(NC(=O)c2ccc(CN3CCN(C)CC3)cc2)cc1Nc1nccc(-c2cccnc2)n1 [IMATINIB]	-22	7.7	-6.7	10.6	-10.3	8.1	11.6	14.6	-3.8	18.6		3.8	43.7	7.6	-0.1	9.9	-1.1	-0.2	-0.5	2.8	
